How the values were obtained:
Rattus norvegicus [1] = assay: Changes in systolic Blood pressure following iv administration at (4.12 umol/kg) anesthetized rats; assay type: functional
Method in brief: (§1)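 Adult male Wistar rats (280 ± 5 g) anesthetized with 10% (w/v) ethylurethane in saline, 1 mL/100 g ip. Trachea cannulated for spontaneous breathing, body temperature held at 37 °C, 60 min stabilization. Single iv injection into the femoral vein of a saline-dissolved drug, dose expressed as free base; n = 4 per drug. Aortic systolic/diastolic BP recorded via a femoral artery catheter and pressure transducer; peak change taken.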

Rattus norvegicus [2] = assay: Changes in diastolic Blood pressure following iv administration at (4.12 umol/kg) anesthetized rats; assay type: functional; method in brief: as §1
Rattus norvegicus [3] = assay: Changes in systolic blood pressure following iv administration at 4.12 umol/kg in anesthetized rats; assay type: functional, Artery; method in brief: as §1
Rattus norvegicus [4] = assay: Changes in diastolic blood pressure following iv administration at 4.12 umol/kg in anesthetized rats; assay type: functional, Artery; method in brief: as §1
Rattus norvegicus [5] = assay: Changes in systolic blood pressure following iv administration at (4.12 umol/kg) anesthetized rats; assay type: functional; method in brief: as §1
Rattus norvegicus [6] = assay: Changes in diastolic blood pressure following iv administration at (4.12 umol/kg) anesthetized rats; assay type: functional; method in brief: as §1
Rattus norvegicus [7] = assay: Changes in systolic Blood pressure following iv administration at (25 umol/kg) anesthetized rats; assay type: functional; method in brief: as §1
Rattus norvegicus [8] = assay: Changes in diastolic Blood pressure following iv administration at (25 umol/kg) anesthetized rats; assay type: functional; method in brief: as §1
Rattus norvegicus [9] = assay: Changes in systolic blood pressure following iv administration at (12 umol/kg)anesthetized rats; assay type: functional; method in brief: as §1
Rattus norvegicus [10] = assay: Changes in diastolic blood pressure following iv administration at (12 umol/kg)anesthetized rats; assay type: functional; method in brief: as §1
Rattus norvegicus [11] = assay: Changes in diastolic Blood pressure following iv administration at (5 umol/kg) anesthetized rats; assay type: functional; method in brief: as §1
Rattus norvegicus [12] = assay: Changes in systolic Blood pressure following iv administration at (5 umol/kg) anesthetized rats; assay type: functional; method in brief: as §1
Rattus norvegicus [13] = assay: Changes in diastolic Blood pressure following iv administration at (8 umol/kg) anesthetized rats; assay type: functional; method in brief: as §1
Rattus norvegicus [14] = assay: Changes in systolic Blood pressure following iv administration at (8 umol/kg) anesthetized rats; assay type: functional; method in brief: as §1

COc1ccc(/C=C/C(=O)NCCN=C(N)N)cc1OC.CS(=O)(=O)O
Blood pressure (Rattus norvegicus [1]): -29 mmHg
Blood pressure (Rattus norvegicus [2]): -33 mmHg

COc1ccc(/C=C/C(=O)NCCCCN=C(N)N)cc1OC.CS(=O)(=O)O
Blood pressure (Rattus norvegicus [3]): -21 mmHg
Blood pressure (Rattus norvegicus [4]): -30 mmHg

COc1ccc(C(=O)NCCCC/N=C(\N)NCC=C(C)C)cc1.CS(=O)(=O)O
Blood pressure (Rattus norvegicus [1]): -28 mmHg
Blood pressure (Rattus norvegicus [2]): -31 mmHg

COc1ccc(/C=C/C(=O)NCCCN=C(N)N)cc1OC.CS(=O)(=O)O
Blood pressure (Rattus norvegicus [1]): -24 mmHg
Blood pressure (Rattus norvegicus [2]): -28 mmHg

COc1ccc(C=CC(=O)NCCCCN=C(N)N)cc1OC
Blood pressure (Rattus norvegicus [1]): -12 mmHg
Blood pressure (Rattus norvegicus [2]): -10 mmHg

COc1ccc(/C=C/C(=O)NCCCCCCN=C(N)N)cc1OC.CS(=O)(=O)O
Blood pressure (Rattus norvegicus [5]): -14 mmHg
Blood pressure (Rattus norvegicus [6]): -36 mmHg

COc1ccc(/C=C/C(=O)NCCCCCN=C(N)N)cc1OC.CS(=O)(=O)O
Blood pressure (Rattus norvegicus [1]): -17 mmHg
Blood pressure (Rattus norvegicus [2]): -27 mmHg

N=C(N)NCCN1CCCCCCC1 [GUANETHIDINE]
Blood pressure (Rattus norvegicus [7]): -32 mmHg
Blood pressure (Rattus norvegicus [8]): -23 mmHg

C[N+](C)(C)CCCCCC[N+](C)(C)C.[Cl-].[Cl-] [HEXAMETHONIUM CHLORIDE]
Blood pressure (Rattus norvegicus [9]): -46 mmHg
Blood pressure (Rattus norvegicus [10]): -30 mmHg

COc1ccc(Cc2nccc3cc(OC)c(OC)cc23)cc1OC [PAPAVERINE]
Blood pressure (Rattus norvegicus [11]): -16 mmHg
Blood pressure (Rattus norvegicus [12]): -21 mmHg

COC(=O)[C@H]1[C@H]2C[C@@H]3c4[nH]c5cc(OC)ccc5c4CCN3C[C@H]2C[C@@H](OC(=O)c2cc(OC)c(OC)c(OC)c2)[C@@H]1OC [RESERPINE]
Blood pressure (Rattus norvegicus [13]): -27 mmHg
Blood pressure (Rattus norvegicus [14]): -34 mmHg

— ChEMBL document CHEMBL1134580, “Novel hypotensive agents from Verbesina caracasana. 8. Synthesis and pharmacology of (3,4-dimethoxycinnamoyl)-N(1)-agmatine and synthetic analogues” (2001)
